Measured values from different studies.
Protocols differ between the studies behind these lines.
Target: Glycogen synthase kinase-3 beta (GSK3B, Homo sapiens, UniProt P49841)

Compound	test	conditions	quantity	result
COc1ccc(CNC(=O)Nc2ncc([N+](=O)[O-])s2)cc1	cell-free assay	0.5 µM	remaining signal	40.2%
FC(F)(F)Oc1cccc(-c2cnc3ccc(-c4ccncc4)nn23)c1	enzyme activity, inhibitor, radiometric	5 µM	activity vs control	98%
C[C@@H]1CN(c2cc(-c3nn(C)c4ccc(OC5(C)CC5)cc34)ncn2)C[C@H](C)O1	cell-free assay, competition with immobilised ligand	1 µM	remaining binding	91%
COc1ccc(COc2ccc(Cc3cnc(N)nc3N)cc2OC)cc1	cell-free assay	0.5 µM	remaining signal	97.8%
Cc1sc(C(=O)NC2COC2)cc1-n1cc(NC(=O)Nc2c(F)cccc2Cl)cn1	enzyme activity, inhibitor	10 µM	remaining activity	94.9%
Cc1cc(NS(=O)(=O)c2ccc(N)cc2)nc(C)n1	enzyme activity, inhibitor, ADP detection	100 µM	inhibition	11.7%
CS(=O)(=O)c1cc(C2(NC(=O)c3cncc4c3cnn4-c3ccc(F)cc3)CC2)ccn1	cell-free assay, competition with immobilised ligand	1 µM	remaining binding	85%
CCN(CC)c1ccc(C2=NNC(=O)CC2C)cc1[N+](=O)[O-] (stereo not shown)	enzyme activity, inhibitor	10 µM	remaining activity	93%
CCCOc1ccc(OC)c(F)c1C(=O)c1ccc(C(=O)N[C@@H]2CNC[C@H]2NC(=O)c2ccc3[nH]ncc3c2)cc1	enzyme activity, inhibitor	10 µM	remaining activity	67%
Oc1cc2c(cc1O)C1c3ccc(O)c(O)c3OCC1(O)C2 (stereo not shown)	enzyme activity, inhibitor, ADP detection	100 µM	inhibition	50.5%
Nc1cccc(-c2cc3c(Oc4cccc(O)c4)ncnc3[nH]2)c1	cell-free assay	0.5 µM	remaining signal	48.1%
COc1cc2c(cc1OC)-c1c(oc3c4c(ccc3c1=O)OC(C)(C)C=C4)CO2	enzyme activity, inhibitor, ADP detection	100 µM	inhibition	10.4%
O=C1c2ccccc2-c2n[nH]c3cccc1c23	enzyme activity, inhibitor	0.5 µM	activity vs control	86.8%
CS(=O)(=O)NCC[C@H](NC(=O)c1cncc2c1cnn2-c1ccc(F)cc1)c1ccnc(S(C)(=O)=O)c1	cell-free assay, competition with immobilised ligand	1 µM	remaining binding	100%
Cc1ccc(NC(=O)c2ccc(C)c(C(F)(F)F)c2)cc1C#Cc1nn(C2CCC(O)CC2)c2ncnc(N)c12 (stereo not shown)	cell-free assay	10 µM	remaining signal	26%
O=C(O)[C@H]1[C@H](Cn2nnc3ccccc3c2=O)CC[C@@H]1C(=O)c1ccc(OCCC2CCOCC2)cc1	cell-free assay, competition with immobilised ligand	1 µM	remaining binding	100%
Cn1c(=O)n(-c2ccc(C(C)(C)C#N)cc2)c2c3cc(-c4cnc5ccccc5c4)ccc3ncc21	enzyme activity, inhibitor	10 µM	remaining activity	76%
Cc1cnc(NC2CCOCC2)nc1-n1cnc(C(=O)NC(CN)c2cc(F)cc(Cl)c2)c1 (stereo not shown)	enzyme activity, inhibitor, radiometric	1 µM	remaining activity	7%
CC(C)(O)[C@H]1CC[C@H](Nc2ccc3ncc(-c4cccc(C(F)(F)F)c4)n3n2)CC1	enzyme activity, inhibitor	1 µM	remaining activity	81.6%

Compound	test	conditions	quantity	result
CC(C)n1cnc2c(Nc3cccc(Cl)c3)nc(NCCO)nc21	cell-free assay	0.5 µM	remaining signal	96%
Cc1nc(C2CCN(C(=O)c3ccc(OC(F)(F)F)cc3N)CC2)c2ncc(N3CCN(C)CC3)cc2n1	cell-free assay, competition with immobilised ligand	1 µM	remaining binding	100%
CC1CCc2c(N3CCC(O)CC3)c(F)cc3c(=O)c(C(=O)O)cn1c23 (stereo not shown)	enzyme activity, inhibitor, ADP detection	100 µM	inhibition	46.1%
C[C@@H]1CN(c2cc(-c3n[nH]c4ccc(OC5(C)CC5)cc34)ncn2)C[C@H](C)O1	cell-free assay, competition with immobilised ligand	0.1 µM	remaining binding	90%
O=c1cc(-c2cccc3c2Sc2ccccc2S3)oc(N2CCOCC2)c1	enzyme activity, inhibitor	0.5 µM	remaining activity	98.7%
Cc1cc(-n2nc(Cc3cc(F)cc(C(F)(F)F)c3)nc2C)ccc1C(N)=O	cell-free assay, competition with immobilised ligand	1 µM	remaining binding	98%
Cc1ccc(C(=O)Nc2ccc(CN3CCN(C)CC3)c(C(F)(F)F)c2)cc1C#Cc1cnc2cccnn12	enzyme activity, inhibitor	23.5 nM	remaining activity	92%
COc1cc(Nc2cnc(C#N)c(O[C@H](C)CN(C)C)n2)ncc1-c1cnn(C)c1	enzyme activity, inhibitor, radiometric	10 µM	remaining activity	52%
CCC(=O)N[C@@H]1CC[C@H](C(=O)N(C)c2ccc(-c3nc4ccccc4o3)cc2)C1	cell-free assay, competition with immobilised ligand	1 µM	remaining binding	96%
Cc1ncc([N+](=O)[O-])n1CCO	enzyme activity, inhibitor, ADP detection	100 µM	inhibition	32.8%
Nc1nc(Nc2ccc(S(N)(=O)=O)cc2)nn1C(=O)c1c(F)cccc1F	cell-free assay	0.5 µM	remaining signal	22%
Nc1ncnc2occ(-c3ccc(NC(=O)Nc4cc(C(F)(F)F)ccc4F)cc3)c12	enzyme activity, inhibitor	20 µM	remaining activity	57%
N#C[C@@H]1C[C@@H]2C[C@@H]2N1C(=O)[C@@H](N)C12CC3CC(CC(O)(C3)C1)C2	enzyme activity, inhibitor, ADP detection	100 µM	inhibition	8.2%
CCN(CC)CCNC(=O)c1c(C)[nH]c(/C=C2\C(=O)Nc3ccc(Cl)cc32)c1C	enzyme activity, inhibitor	0.5 µM	remaining activity	93.1%
Cc1cnc(C(=O)NCCc2ccc(S(=O)(=O)NC(=O)NC3CCCCC3)cc2)cn1	enzyme activity, inhibitor, ADP detection	100 µM	inhibition	45.4%
CN(C)C1CCN(CC#Cc2nn(C3CCCC3)c3nc(NCc4ccccc4)ncc23)C1 (stereo not shown)	enzyme activity, inhibitor, FRET	10 µM	inhibition	7%
COc1cc(-c2coc3cc(O)c(OC)c(O)c3c2=O)cc(O)c1OC	enzyme activity, inhibitor, ADP detection	100 µM	inhibition	29%
Nc1ncnc2c1ncn2[C@@H]1O[C@H](COP(=O)(O)OP(=O)(O)OP(=O)(O)O)[C@@H](O)[C@H]1O	enzyme activity, substrate, radiometric	–	Km	9.3 µM
